In test [1] the test system is C2C12. In words: Increase in glucose uptake in mouse C2C12 cells incubated for 18 hrs using [3H]-2-deoxy-D-glucose by liquid scintillation counting. The class given is functional, cell-based. The gist of the method: (§1)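 Differentiated confluent C2C12 myotubes were held 18 h in DMEM with 2% horse serum containing compound (6.25–100 μM; 0.1% DMSO vehicle control). Cells were equilibrated 30 min at 37 °C in Krebs phosphate buffer pH 7.4 with 5 mM glucose, rinsed glucose-free, then given 10 μM 2-deoxy-D-glucose plus 1 μCi/mL [3H]-2-deoxyglucose for 10 min at 37 °C. Cells were lysed in 0.1 M NaOH and counted by scintillation.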

Test [2] concerns C2C12. In words: Increase in glucose uptake in mouse C2C12 cells incubated for 18 hrs using [3H]-2-deoxy-D-glucose by liquid scintillation counting relative to DMSO. Type of test: functional. Details: concentration or dose not given beside the values; call rule not given here. The method, boiled down: as §1
Test [3] addresses T1, Glucose-6-phosphatase catalytic subunit 1 (Rattus norvegicus, UniProt P43428).
T1 sequence (P43428 whole entry): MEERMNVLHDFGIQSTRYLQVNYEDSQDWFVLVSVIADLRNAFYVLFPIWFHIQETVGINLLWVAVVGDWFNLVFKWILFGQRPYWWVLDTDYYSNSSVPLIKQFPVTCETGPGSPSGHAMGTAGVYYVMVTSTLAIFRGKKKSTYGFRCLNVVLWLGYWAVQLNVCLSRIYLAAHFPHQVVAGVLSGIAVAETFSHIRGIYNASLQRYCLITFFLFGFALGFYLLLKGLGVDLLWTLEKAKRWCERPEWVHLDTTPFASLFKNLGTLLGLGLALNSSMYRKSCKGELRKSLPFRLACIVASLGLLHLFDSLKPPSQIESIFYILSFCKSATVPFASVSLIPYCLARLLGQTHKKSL
In words: Inhibition of glucose-6-phosphatase enzymatic activity in rat […] cells using G6P substrate incubated for 18 hrs by colorimetric assay. Type of test: cell-based. The gist of the method: (§2)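 H4IIE rat hepatoma cells at 90% confluence were treated 18 h with compound (1–100 μM; 0.1% DMSO control, 100 nM insulin reference). Cells were lysed in 15 mM phosphate buffer pH 6.5 with 0.05% Triton and 1.3 mM phenol, and lysate was incubated with 200 mM glucose-6-phosphate for 40 min at 37 °C. Glucose formed was read by glucose oxidase colorimetry at 505 nm and normalised to protein.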

Test [4] concerns the target T2, Glucose-6-phosphatase catalytic subunit 1 (Rattus norvegicus) (UniProt P43428).
T2 sequence (whole entry): T1 sequence (P43428 whole entry)
In words: Inhibition of glucose-6-phosphatase enzymatic activity in rat […] cells at 50 uM using G6P substrate incubated for 18 hrs by colorimetric assay. Type of test: cell-based. The method, boiled down:
as §2

Setting [5] is: Mus musculus, C2C12, read-out: EC50.

Molecules are shown by their SMILES.

As for `O=c1c(O[C@@H]2O[C@H](CO)[C@H](O)[C@H](O)[C@H]2O)c(-c2ccc(O)c(O)c2)oc2cc(O)cc(O)c12` [HYPEROSIDE], the EC50 with C2C12 [1] (setting [5]) was determined as 60.5 µM. In the test on C2C12 [2], this compound yielded an Efficacy of 211%.
Regarding `O=C(/C=C/c1ccc(O)c(O)c1)OC[C@H]1O[C@@H](Oc2c(-c3ccc(O)cc3)oc3cc(O)cc(O)c3c2=O)[C@H](O)[C@@H](O)[C@@H]1O`, in the test on C2C12 [1] (setting [5]), the EC50 was found to be 13.8 µM. This compound came in with an Efficacy in the test on C2C12 [2] of 188%.
Regarding `O=C(/C=C/c1ccc(O)c(O)c1)OC[C@H]1O[C@@H](O[C@@H]2COC(=O)C2)[C@H](O)[C@@H](O)[C@@H]1O`, the EC50 result with C2C12 [1] (c2c12) was “Not Active”. Also, the midpoint of inhibition in test [3], the IC50, lay at 13.9 µM. The same compound had an inhibition in test [4] of 44%.
Regarding `COC(=O)C1=CO[C@@H](O[C@H]2O[C@H](CO)[C@@H](O)[C@H](O)[C@H]2O)[C@@H]2[C@H](C)O[C@@H](OC)C[C@H]12`, the EC50 with C2C12 [1] (setting [5]) stood at 25.9 µM. In the test with C2C12 [2], this compound came in with an Efficacy of 120%.
On the same counts, the results for `COc1cc(-c2oc3cc(O)cc(O)c3c(=O)c2O[C@@H]2O[C@H](CO)[C@@H](O)[C@H](O)[C@H]2O)ccc1O` are 18.5 µM and 150%.
For `O=C1C[C@H](O[C@@H]2O[C@H](CO)[C@@H](O)[C@H](O)[C@H]2O)CO1` [GOODYEROSIDE], in the test on C2C12 [1] (setting [5]), the EC50 is 25.6 µM. The Efficacy in the test on C2C12 [2] is 124%. Also, in test [3], the IC50 stood at 391 µM. This compound also displayed an inhibition in test [4] of 19.6%.

One may read the EC50 as the concentration that produces a half-maximal response. What is called IC50 is the point on the concentration scale where inhibition reaches its midpoint. For orientation: inhibition means how much of the control response was suppressed.
